Test results taken from ChEMBL document CHEMBL4184152, “Thioether-stapled macrocyclic inhibitors of the EH domain of EHD1” (Bioorg Med Chem, 2018).
The source made the active and inactive calls. No cut-off for these calls is given here. Where a SMILES comes first, the peptide text is derived from it.

Legend:
[1] = biological target: T1, EH domain-containing protein 1 (Homo sapiens) (UniProt Q9H4M9); experiment: Inhibition of EHD1-EH in human HeLa cells assessed as reduction in internalized transferrin-488 recycling at 50 uM measured after 60 mins by pulse-chase method; assay type: cell-based
T1 sequence (whole entry): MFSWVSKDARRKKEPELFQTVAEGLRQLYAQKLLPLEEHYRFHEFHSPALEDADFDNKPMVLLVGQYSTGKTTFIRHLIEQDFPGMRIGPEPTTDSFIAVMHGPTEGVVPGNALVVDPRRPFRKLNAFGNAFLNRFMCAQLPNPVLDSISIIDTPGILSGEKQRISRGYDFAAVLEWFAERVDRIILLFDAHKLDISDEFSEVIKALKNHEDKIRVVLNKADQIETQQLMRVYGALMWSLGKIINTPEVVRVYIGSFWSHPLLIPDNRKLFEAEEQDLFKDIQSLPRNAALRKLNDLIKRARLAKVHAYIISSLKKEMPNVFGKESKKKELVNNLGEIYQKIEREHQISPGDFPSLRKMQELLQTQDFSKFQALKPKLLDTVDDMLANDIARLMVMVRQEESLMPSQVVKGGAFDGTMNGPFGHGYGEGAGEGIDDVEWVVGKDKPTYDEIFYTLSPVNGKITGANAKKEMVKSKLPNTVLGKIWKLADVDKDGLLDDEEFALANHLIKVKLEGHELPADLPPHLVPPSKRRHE
Procedure, shortened: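 HeLa cells were grown in DMEM/10% FBS to 80% confluence, then starved 30 min in DMEM with 0.5% BSA. Cells got a 60-min pulse with Tf-488 (25 µg/mL), with inhibitor present. A 30-min chase followed with 2 mg/mL unlabeled transferrin plus inhibitor, 0.2% DMSO final. Cells were washed in cold PBS, trypsinized and fixed. Flow cytometry counted 10,000 live cells; 50 µM primaquine was the positive control.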

[2] = biological target: T2, Epidermal growth factor receptor substrate 15 (Homo sapiens, UniProt P42566); experiment: Binding affinity to GST-fused Eps15 EH2 domain (unknown origin) expressed in Escherichia coli BL21 cells under high salt condition by fluorescence polarization assay
T2 sequence (P42566 whole entry): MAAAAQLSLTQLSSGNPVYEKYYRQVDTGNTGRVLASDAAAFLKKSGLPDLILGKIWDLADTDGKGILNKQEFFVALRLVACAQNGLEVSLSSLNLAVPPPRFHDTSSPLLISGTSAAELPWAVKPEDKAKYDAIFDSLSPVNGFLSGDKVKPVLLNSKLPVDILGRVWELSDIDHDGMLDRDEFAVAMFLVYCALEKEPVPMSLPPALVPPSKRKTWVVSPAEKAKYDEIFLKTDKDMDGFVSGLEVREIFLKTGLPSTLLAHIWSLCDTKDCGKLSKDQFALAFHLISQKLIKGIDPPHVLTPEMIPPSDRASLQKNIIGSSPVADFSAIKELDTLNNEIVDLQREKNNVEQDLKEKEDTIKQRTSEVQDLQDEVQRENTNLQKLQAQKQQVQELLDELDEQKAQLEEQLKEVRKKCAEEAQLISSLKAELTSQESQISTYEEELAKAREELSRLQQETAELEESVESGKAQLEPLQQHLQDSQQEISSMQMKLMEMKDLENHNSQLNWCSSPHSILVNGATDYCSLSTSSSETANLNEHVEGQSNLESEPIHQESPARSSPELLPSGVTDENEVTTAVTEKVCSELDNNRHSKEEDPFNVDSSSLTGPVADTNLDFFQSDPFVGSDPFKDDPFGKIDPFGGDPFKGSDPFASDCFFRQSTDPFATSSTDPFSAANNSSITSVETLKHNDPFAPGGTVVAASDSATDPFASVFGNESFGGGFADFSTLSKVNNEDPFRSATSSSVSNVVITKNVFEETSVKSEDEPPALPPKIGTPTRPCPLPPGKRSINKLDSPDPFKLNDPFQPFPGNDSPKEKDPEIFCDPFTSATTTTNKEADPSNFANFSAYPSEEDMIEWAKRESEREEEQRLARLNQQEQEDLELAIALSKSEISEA
Procedure, shortened: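 Eps15-EH2 protein concentration was set by A280 using an extinction coefficient of 13980 M-1cm-1. Binding of fluorescein-labeled peptides to Eps15-EH2 was measured in an FP direct binding format with varying protein concentration.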

Homo sapiens = organism: Homo sapiens; experiment: Selectivity ratio of IC50 for GST-fused Eps15 EH2 domain (unknown origin) expressed in Escherichia coli BL21 cells to IC50 for GST-fused EHD1 EH domain (unknown origin)
[3] = biological target: T3, EH domain-containing protein 1 (Homo sapiens, UniProt Q9H4M9); experiment: Binding affinity to GST-fused EHD1 EH domain (unknown origin) expressed in Escherichia coli BL21 cells measured after 1 hr in presence of 15 mM NaCl by fluorescence polarization assay
T3 sequence (Q9H4M9 whole entry): T1 sequence (whole entry)
Procedure, shortened: (§1)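 NaCl was 15 mM or 150 mM. Polarization was read 1 h after probe addition and re-read later to confirm equilibrium. Kd came from curve fits; technical triplicates, three independent experiments.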

[4] = biological target: T3, EH domain-containing protein 1; experiment: Binding affinity to GST-fused EHD1 EH domain (unknown origin) expressed in Escherichia coli BL21 cells measured after 1 hr in presence of 150 mM NaCl by fluorescence polarization assay; procedure, shortened: as §1

SMILES	inhibition [1]	IC50 [2]	Ratio IC50 (Homo sapiens)	Kd [3]	Kd [4]
COc1cc(NC(C)CCCN)c2ncccc2c1 (configuration not stated)	Active				
CC(=O)N(CCCC[C@@H]1NC(=O)CNC(=O)[C@H](CCC(=O)O)NC(=O)[C@H](CCC(=O)O)NC(=O)[C@H](Cc2ccccc2)NC(=O)[C@@H]2CCCN2C(=O)[C@H](CC(N)=O)NC(=O)[C@H](Cc2ccc(O)cc2)NC1=O)C(=O)c1ccccc1-c1c2ccc(=O)cc-2oc2cc(O)ccc12 (HELM PEPTIDE1{E.E.G.[CC(=O)N(CCCC[C@H](N[*:1])C(=O)[*:2])C(=O)c1ccccc1-c1c2ccc(=O)cc-2oc2cc(O)ccc12].Y.N.P.F}$PEPTIDE1,PEPTIDE1,1:R1-8:R2$$$V2.0)		> 100 µM	15	3 µM	15.1 µM
NC(=O)C[C@@H]1NC(=O)[C@H](Cc2ccc(O)cc2)NC(=O)CNC(=O)CNC(=O)[C@H](CCC(=O)O)NC(=O)[C@H](CCC(=O)O)NC(=O)[C@H](Cc2ccccc2)NC(=O)[C@@H]2CCCN2C1=O (HELM PEPTIDE1{Y.N.P.F.E.E.G.G}$PEPTIDE1,PEPTIDE1,1:R1-8:R2$$$V2.0)	inactive				
C#CCCC(=O)N[C@H]1CSCc2ccc(cc2)CSCCNC(=O)[C@H](CCC(=O)O)NC(=O)[C@H](CCC(=O)O)NC(=O)[C@H](Cc2ccccc2)NC(=O)[C@@H]2CCCN2C(=O)[C@H](CC(N)=O)NC(=O)[C@H](Cc2ccc(O)cc2)NC1=O (HELM PEPTIDE1{[C#CCCC(=O)[*:2]].C.Y.N.P.F.E.E}|CHEM1{[c1cc(C[*:1])ccc1CSCCN[*:2]]}$PEPTIDE1,CHEM1,2:R3-1:R1|PEPTIDE1,CHEM1,8:R2-1:R2$$$V2.0)	inactive				
